In brackets after ≈: the same amount, converted by molar mass.
Experiments:
Format in all cases: functional
[1] = tested on: Streptococcus pneumoniae; experiment: Antimicrobial activity against drug-resistant Streptococcus pneumoniae isolate 1635 after 49 passages with clarithromycin measured after 10 antibiotic-free subculture by multi-step resistance selection technique
[2] = tested on: Streptococcus pneumoniae; experiment: Antimicrobial activity against drug-resistant Streptococcus pneumoniae isolate 3413 after 30 passages with Telithromycin measured after 10 antibiotic-free subculture by multi-step resistance selection technique
How it was run: (§1)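 Mutants selected by daily broth passage in subinhibitory drug in cation-adjusted Mueller-Hinton broth with 5% lysed horse blood. Stability was tested by 10 daily passages on blood agar without antibiotic, then macrodilution MIC.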

[3] = tested on: Streptococcus pneumoniae; experiment: Antimicrobial activity against drug-resistant Streptococcus pneumoniae isolate 3009 by NCCLS M7-A7 method
[4] = tested on: Streptococcus pneumoniae; experiment: Antimicrobial activity against drug-resistant Streptococcus pneumoniae isolate 3274 after 48 passages with Telithromycin measured after 10 antibiotic-free subculture by multi-step resistance selection technique; how it was run: as §1
[5] = tested on: Streptococcus pneumoniae; experiment: Antimicrobial activity against drug-resistant Streptococcus pneumoniae isolate 3676 after 44 passages with clarithromycin measured after 10 antibiotic-free subculture by multi-step resistance selection technique
[6] = tested on: Streptococcus pneumoniae; experiment: Antimicrobial activity against drug-resistant Streptococcus pneumoniae isolate 1635 after 49 passages by multi-step resistance selection technique
How it was run: (§2)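 Daily serial passage in subinhibitory drug levels in 1 ml cation-adjusted Mueller-Hinton broth with 5% lysed horse blood; fresh broth for tigecycline. Each day, 10 μl were taken from the tube one to two dilutions below the MIC whose turbidity matched the growth control, and used to set the next MIC. […] MIC by macrodilution.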

[7] = tested on: Streptococcus pneumoniae; experiment: Antimicrobial activity against drug-resistant Streptococcus pneumoniae isolate 1635 by NCCLS M7-A7 method
[8] = tested on: Streptococcus pneumoniae; experiment: Antimicrobial activity against drug-resistant Streptococcus pneumoniae isolate 3009 after 18 passages with levofloxacin measured after 10 antibiotic-free subculture by multi-step resistance selection technique; how it was run: as §1
[9] = tested on: Streptococcus pneumoniae; experiment: Antimicrobial activity against drug-resistant Streptococcus pneumoniae isolate 3665 by NCCLS M7-A7 method
[10] = tested on: Streptococcus pneumoniae; experiment: Antimicrobial activity against drug-resistant Streptococcus pneumoniae isolate 3665 after 26 passages by multi-step resistance selection technique
How it was run: (§3)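 Daily serial passage in broth at subinhibitory drug levels: 1 ml cation-adjusted Mueller-Hinton broth with 5% lysed horse blood; fresh broth for tigecycline. Each day 10 μl inoculum taken from the tube one to two dilutions below MIC matching growth-control turbidity, used to set next MIC. Continued until ≥8-fold MIC rise, minimum 14, maximum 50 passages; MIC read by macrodilution.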

[11] = tested on: Streptococcus pneumoniae; experiment: Antimicrobial activity against drug-resistant Streptococcus pneumoniae isolate 1076 after 35 passages with moxifloxacin measured after 10 antibiotic-free subculture by multi-step resistance selection technique; how it was run: as §1
[12] = tested on: Streptococcus pneumoniae; experiment: Antimicrobial activity against drug-resistant Streptococcus pneumoniae isolate 1077 after 15 passages with Telithromycin measured after 10 antibiotic-free subculture by multi-step resistance selection technique; how it was run: as §1
[13] = tested on: Streptococcus pneumoniae; experiment: Antimicrobial activity against drug-resistant Streptococcus pneumoniae isolate 2527 by NCCLS M7-A7 method
[14] = tested on: Streptococcus pneumoniae; experiment: Antimicrobial activity against drug-resistant Streptococcus pneumoniae isolate 2527 after 14 passages with gemifloxacin measured after 10 antibiotic-free subculture by multi-step resistance selection technique; how it was run: as §1
[15] = tested on: Streptococcus pneumoniae; experiment: Antimicrobial activity against drug-resistant Streptococcus pneumoniae isolate 3665 after 38 passages with moxifloxacin measured after 10 antibiotic-free subculture by multi-step resistance selection technique
[16] = tested on: Streptococcus pneumoniae; experiment: Antimicrobial activity against drug-resistant Streptococcus pneumoniae isolate 24 after 14 passages with Telithromycin measured after 10 antibiotic-free subculture by multi-step resistance selection technique; how it was run: as §1
[17] = tested on: Streptococcus pneumoniae; experiment: Antimicrobial activity against drug-resistant Streptococcus pneumoniae isolate 24 by NCCLS M7-A7 method
[18] = tested on: Streptococcus pneumoniae; experiment: Antimicrobial activity against drug-resistant Streptococcus pneumoniae isolate 1635 after 14 passages with clindamycin measured after 10 antibiotic-free subculture by multi-step resistance selection technique
[19] = tested on: Streptococcus pneumoniae; experiment: Antimicrobial activity against drug-resistant Streptococcus pneumoniae isolate 3413 by NCCLS M7-A7 method
[20] = tested on: Streptococcus pneumoniae; experiment: Antimicrobial activity against drug-resistant Streptococcus pneumoniae isolate 3676 after 50 passages with moxifloxacin measured after 10 antibiotic-free subculture by multi-step resistance selection technique
[21] = tested on: Streptococcus pneumoniae; experiment: Antimicrobial activity against drug-resistant Streptococcus pneumoniae isolate 3676 by NCCLS M7-A7 method
[22] = tested on: Streptococcus pneumoniae; experiment: Antimicrobial activity against drug-resistant Streptococcus pneumoniae isolate 1635 after 14 passages with azithromycin measured after 10 antibiotic-free subculture by multi-step resistance selection technique; how it was run: as §1
[23] = tested on: Streptococcus pneumoniae; experiment: Antimicrobial activity against drug-resistant Streptococcus pneumoniae isolate 1077 by NCCLS M7-A7 method
[24] = tested on: Streptococcus pneumoniae; experiment: Antimicrobial activity against drug-resistant Streptococcus pneumoniae isolate 3243 after 41 passages with clarithromycin measured after 10 antibiotic-free subculture by multi-step resistance selection technique
[25] = tested on: Streptococcus pneumoniae; experiment: Antimicrobial activity against drug-resistant Streptococcus pneumoniae isolate 3274 after 50 passages by multi-step resistance selection technique
How it was run: (§4)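 Daily serial passage in subinhibitory drug levels in 1 ml cation-adjusted Mueller-Hinton broth with 5% lysed horse blood; fresh broth for tigecycline. Each day, 10 μl were taken from the tube one to two dilutions below the MIC whose turbidity matched the growth control, and used to set the next MIC. MIC by macrodilution.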

[26] = tested on: Streptococcus pneumoniae; experiment: Antimicrobial activity against drug-resistant Streptococcus pneumoniae isolate 3665 after 14 passages with Telithromycin measured after 10 antibiotic-free subculture by multi-step resistance selection technique
[27] = tested on: Streptococcus pneumoniae; experiment: Antimicrobial activity against drug-resistant Streptococcus pneumoniae isolate 1077 after 49 passages with clindamycin measured after 10 antibiotic-free subculture by multi-step resistance selection technique
[28] = tested on: Streptococcus pneumoniae; experiment: Antimicrobial activity against drug-resistant Streptococcus pneumoniae isolate 3274 by NCCLS M7-A7 method
[29] = tested on: Streptococcus pneumoniae; experiment: Antimicrobial activity against drug-resistant Streptococcus pneumoniae isolate 1076 by NCCLS M7-A7 method
[30] = tested on: Streptococcus pneumoniae; experiment: Antimicrobial activity against drug-resistant Streptococcus pneumoniae isolate 3676 after 44 passages by multi-step resistance selection technique; how it was run: as §3
[31] = tested on: Streptococcus pneumoniae; experiment: Antimicrobial activity against drug-resistant Streptococcus pneumoniae isolate 24 after 50 passages with moxifloxacin measured after 10 antibiotic-free subculture by multi-step resistance selection technique; how it was run: as §1
[32] = tested on: Streptococcus pneumoniae; experiment: Antimicrobial activity against drug-resistant Streptococcus pneumoniae isolate 3243 after 33 passages with azithromycin measured after 10 antibiotic-free subculture by multi-step resistance selection technique; how it was run: as §1
[33] = tested on: Streptococcus pneumoniae; experiment: Antimicrobial activity against drug-resistant Streptococcus pneumoniae isolate 2527 after 50 passages by multi-step resistance selection technique; how it was run: as §2
[34] = tested on: Streptococcus pneumoniae; experiment: Antimicrobial activity against drug-resistant Streptococcus pneumoniae isolate 3243 by NCCLS M7-A7 method
[35] = tested on: Streptococcus pneumoniae; experiment: Antimicrobial activity against drug-resistant Streptococcus pneumoniae isolate 2527 after 20 passages with azithromycin measured after 10 antibiotic-free subculture by multi-step resistance selection technique; how it was run: as §1
[36] = tested on: Streptococcus pneumoniae; experiment: Antimicrobial activity against drug-resistant Streptococcus pneumoniae isolate 3243 after 20 passages with moxifloxacin measured after 10 antibiotic-free subculture by multi-step resistance selection technique; how it was run: as §1
[37] = tested on: Streptococcus pneumoniae; experiment: Antimicrobial activity against drug-resistant Streptococcus pneumoniae isolate 3665 after 26 passages with clarithromycin measured after 10 antibiotic-free subculture by multi-step resistance selection technique
[38] = tested on: Streptococcus pneumoniae; experiment: Antimicrobial activity against drug-resistant Streptococcus pneumoniae isolate 3009 after 21 passages with gemifloxacin measured after 10 antibiotic-free subculture by multi-step resistance selection technique; how it was run: as §1
[39] = tested on: Streptococcus pneumoniae; experiment: Antimicrobial activity against drug-resistant Streptococcus pneumoniae isolate 1077 after 29 passages with azithromycin measured after 10 antibiotic-free subculture by multi-step resistance selection technique; how it was run: as §1
[40] = tested on: Streptococcus pneumoniae; experiment: Antimicrobial activity against drug-resistant Streptococcus pneumoniae isolate 3243 after 41 passages by multi-step resistance selection technique; how it was run: as §2
[41] = tested on: Streptococcus pneumoniae; experiment: Antimicrobial activity against drug-resistant Streptococcus pneumoniae isolate 3009 after 19 passages with moxifloxacin measured after 10 antibiotic-free subculture by multi-step resistance selection technique; how it was run: as §1
[42] = tested on: Streptococcus pneumoniae; experiment: Antimicrobial activity against drug-resistant Streptococcus pneumoniae isolate 3413 after 50 passages by multi-step resistance selection technique; how it was run: as §4
[43] = tested on: Streptococcus pneumoniae; experiment: Antimicrobial activity against drug-resistant Streptococcus pneumoniae isolate 1077 after 50 passages by multi-step resistance selection technique; how it was run: as §4
[44] = tested on: Streptococcus pneumoniae; experiment: Antimicrobial activity against drug-resistant Streptococcus pneumoniae isolate 1076 after 14 passages with Telithromycin measured after 10 antibiotic-free subculture by multi-step resistance selection technique; how it was run: as §1
[45] = tested on: Streptococcus pneumoniae; experiment: Antimicrobial activity against drug-resistant Streptococcus pneumoniae isolate 3009 after 25 passages by multi-step resistance selection technique; how it was run: as §2
[46] = tested on: Streptococcus pneumoniae; experiment: Antimicrobial activity against drug-resistant Streptococcus pneumoniae isolate 37 by NCCLS M7-A7 method
[47] = tested on: Streptococcus pneumoniae; experiment: Antimicrobial activity against drug-resistant Streptococcus pneumoniae isolate 37 after 14 passages with Telithromycin measured after 10 antibiotic-free subculture by multi-step resistance selection technique
[48] = tested on: Streptococcus pneumoniae; experiment: Antimicrobial activity against drug-resistant Streptococcus pneumoniae isolate 3676 after 14 passages with Telithromycin measured after 10 antibiotic-free subculture by multi-step resistance selection technique
[49] = tested on: Streptococcus pneumoniae; experiment: Antimicrobial activity against drug-resistant Streptococcus pneumoniae isolate 3009 after 25 passages with clarithromycin measured after 10 antibiotic-free subculture by multi-step resistance selection technique
[50] = tested on: Streptococcus pneumoniae; experiment: Antimicrobial activity against drug-resistant Streptococcus pneumoniae isolate 3243 after 29 passages with Telithromycin measured after 10 antibiotic-free subculture by multi-step resistance selection technique; how it was run: as §1

## CC[C@H]1OC(=O)[C@H](C)[C@@H](O[C@H]2C[C@@](C)(OC)[C@@H](O)[C@H](C)O2)[C@H](C)[C@@H](O[C@@H]2O[C@H](C)C[C@H](N(C)C)[C@H]2O)[C@](C)(OC)C[C@@H](C)C(=O)[C@H](C)[C@@H](O)[C@]1(C)O [CLARITHROMYCIN]
[1]
  MIC: > 64 µg/mL
[2]
  MIC: 16 µg/mL (≈ 21.4 µM)
[3]
  MIC: 16 µg/mL (≈ 21.4 µM)
[4]
  MIC: 1 µg/mL (≈ 1.34 µM)
[5]
  MIC: 16 µg/mL (≈ 21.4 µM)
[6]
  MIC: > 64 µg/mL
[7]
  MIC: 0.5 µg/mL (≈ 0.668 µM)
[8]
  MIC: 8 µg/mL (≈ 10.7 µM)
[9]
  MIC: 2 µg/mL (≈ 2.67 µM)
[10]
  MIC: 16 µg/mL (≈ 21.4 µM)
[11]
  MIC: > 64 µg/mL
[12]
  MIC: > 64 µg/mL
[13]
  MIC: 0.008 µg/mL (≈ 0.0107 µM)
[14]
  MIC: 0.016 µg/mL (≈ 0.0214 µM)
[15]
  MIC: 2 µg/mL (≈ 2.67 µM)
[16]
  MIC: > 64 µg/mL
[17]
  MIC: > 64 µg/mL
[18]
  MIC: 0.5 µg/mL (≈ 0.668 µM)
[19]
  MIC: 8 µg/mL (≈ 10.7 µM)
[20]
  MIC: 4 µg/mL (≈ 5.35 µM)
[21]
  MIC: 4 µg/mL (≈ 5.35 µM)
[22]
  MIC: > 64 µg/mL
[23]
  MIC: 0.016 µg/mL (≈ 0.0214 µM)
[24]
  MIC: 0.25 µg/mL (≈ 0.334 µM)
[25]
  MIC: 0.03 µg/mL (≈ 0.0401 µM)
[26]
  MIC: 2 µg/mL (≈ 2.67 µM)
[27]
  MIC: > 64 µg/mL
[28]
  MIC: 0.008 µg/mL (≈ 0.0107 µM)
[29]
  MIC: > 64 µg/mL
[30]
  MIC: 32 µg/mL (≈ 42.8 µM)
[31]
  MIC: > 64 µg/mL
[32]
  MIC: 0.5 µg/mL (≈ 0.668 µM)
[33]
  MIC: 0.016 µg/mL (≈ 0.0214 µM)
[34]
  MIC: 0.016 µg/mL (≈ 0.0214 µM)
[35]
  MIC: 16 µg/mL (≈ 21.4 µM)
[36]
  MIC: 0.004 µg/mL (≈ 0.00535 µM)
[37]
  MIC: 8 µg/mL (≈ 10.7 µM)
[38]
  MIC: 16 µg/mL (≈ 21.4 µM)
[39]
  MIC: > 64 µg/mL
[40]
  MIC: 0.25 µg/mL (≈ 0.334 µM)
[41]
  MIC: 8 µg/mL (≈ 10.7 µM)
[42]
  MIC: 8 µg/mL (≈ 10.7 µM)
[43]
  MIC: 0.008 µg/mL (≈ 0.0107 µM)
[44]
  MIC: > 64 µg/mL
[45]
  MIC: > 64 µg/mL
[46]
  MIC: > 64 µg/mL
[47]
  MIC: > 64 µg/mL
[48]
  MIC: 2 µg/mL (≈ 2.67 µM)
[49]
  MIC: 64 µg/mL (≈ 85.6 µM)
[50]
  MIC: > 64 µg/mL
